Source: PubChem BioAssay (several laboratories)
RanGTP-Imp inh: disruptors of Ran-importin-beta complex formation – biochemical, FRET, CFP-Ran, YFP-importin-beta, homogeneous, primary screen. inhibition, % (no concentration beside the values). cell-free CFP-Ran/YFP-importin-beta FRET ratio. AID 2216. 300,000 compounds, 1.1% hits;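 active means more than half of the replicate wells show a fall in the fluorescence ratio signal beyond about 16%, limit read from the data, passing the limit was not always enough; inconclusive means exactly half of the replicate wells pass the set limit; inactive means fewer than half of replicates pass the limit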
Runt-SMMHC FRET: blocks binding of human RUNX1 Runt domain to CBFb-SMMHC. Cerulean-Runt/Venus-CBFb-SMMHC FRET ratio 530/480, 1 h. inhibition, % at 20 µM. AID 1434. 220,000 compounds, 0.74% hits. Q01196+Q13951;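 active means mean inhibition across duplicate retests at 20 µM reaching about 50%, limit read from the data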;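 further: inhibitors lower the FRET ratio by blocking Runt binding to CBFb-SMMHC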
Target sequence (Q01196 whole entry, looked up, the tested form may be a part): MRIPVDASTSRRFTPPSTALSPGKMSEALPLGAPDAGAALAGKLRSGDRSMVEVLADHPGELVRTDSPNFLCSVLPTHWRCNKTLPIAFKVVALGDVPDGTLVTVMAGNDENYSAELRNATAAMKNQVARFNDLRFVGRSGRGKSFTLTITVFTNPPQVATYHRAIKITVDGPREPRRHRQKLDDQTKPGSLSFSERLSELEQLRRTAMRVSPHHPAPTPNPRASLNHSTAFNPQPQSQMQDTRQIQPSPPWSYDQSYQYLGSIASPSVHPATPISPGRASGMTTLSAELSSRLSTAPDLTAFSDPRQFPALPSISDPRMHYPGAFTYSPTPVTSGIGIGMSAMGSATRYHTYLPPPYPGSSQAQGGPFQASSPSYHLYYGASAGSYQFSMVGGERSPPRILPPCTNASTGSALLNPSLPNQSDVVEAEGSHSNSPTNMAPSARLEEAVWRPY
Target sequence (Q13951 whole entry, looked up, the tested form may be a part): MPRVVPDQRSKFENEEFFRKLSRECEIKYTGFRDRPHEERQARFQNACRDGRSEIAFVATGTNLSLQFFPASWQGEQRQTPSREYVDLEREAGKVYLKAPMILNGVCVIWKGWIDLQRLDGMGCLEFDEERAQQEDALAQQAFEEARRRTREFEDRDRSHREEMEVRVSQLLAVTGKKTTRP
TNF necrop inh: TNF-alpha cell death inhibition in Jurkat FADD-/- cells | activation (protection from cell death), % at 10 µM | Jurkat FADD-/- TNF necroptosis rescue, ATP luminescence, 24 h; 0 = TNF only, 100 = no-TNF cells | 220,000 compounds, 0.068% hits;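 active means activation, meaning protection from cell death, of at least 50% relative to plate controls; inactive means activation below 50%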;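 further: necroptosis triggered by 40 ng/mL TNF-alpha added together with compound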
zVAD death inh: L929 zVAD cell death inhibition; viability rescue, % at 10 µM; 220,000 compounds, 0.38% hits; L929 zVAD necroptosis rescue, ATP luminescence, 24 h; with zVAD 60 µM;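 active means activation, scaled between plate controls, above about 75%, limit read from the data; inactive means activation under that limit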
Hck Nef HTS: human Hck-Nef kinase inhibition; Recombinant Hck-YEEI plus Nef, Z-Lyte FRET kinase assay; inhibition, % at 20 µM; 220,000 compounds, 0.68% hits; AID 463187;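 active means Hck-Nef kinase inhibition above about 50%, limit read from the data; inactive means inhibition below that limit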
Runt-CBFb FRET: Runt domain-CBFb interaction inhibition | 220,000 compounds, 0.46% hits | inhibition, % at 20 µM | Cerulean-Runt/Venus-CBFb FRET ratio 530/480, 1 h;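 active means inhibition over about 50% at 20 µM in the single-dose screen, limit read from the data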
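Assay system: Cerulean-Runt domain fusion protein, energy donor; Signal: fluorescence energy transfer, 422 nm excitation, 530/480 nm emission; Timing: 1 h compound exposure, room temperature; Control set: unlabeled CBFb; Medium: Tris buffer pH 7.5 with salts and BSA; Compound: single test concentration of 20 µM, 1% DMSO final; Probe or stimulus: Venus-CBFb 100 nM.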
Hck Nef conf: confirmation of Hck-Nef kinase inhibitors; shares compounds with Hck Nef HTS; Recombinant Hck-YEEI:Nef, Z-Lyte FRET kinase assay; calls only at 10 µM; 1,300 compounds, 28% hits;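 active means average inhibition of at least 50%, with Z-scores no higher than 3 in both the phospho-tyrosine peptide and fluorescence counterscreens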
Each line names hits and unclear results; the compound was inactive in the other large screens (follow-up assays come after a bar, where shown). Most compounds without a hit are left out; they make up all but 2.1% or so of the library.

COc1ccc(NC(=O)CSc2c(C)nn(-c3nnc(C)c(=O)[nH]3)c2C)cc1	Hck Nef HTS 108 | Hck Nef conf inactive
Cc1cccn2c(=O)c3cc(C(=O)O)n(C)c3nc12	Hck Nef HTS 52 | Hck Nef conf inactive
Nc1ccc(-c2nc3ccc(N)cc3s2)cc1	Hck Nef HTS 60.7 | Hck Nef conf inactive
CCOC(=O)c1cc(CC)sc1NC(=O)COc1ccc2c(C)cc(=O)oc2c1	Hck Nef HTS 54.7 | Hck Nef conf inactive
CCOc1ncccc1C(=O)OCc1c(F)cccc1Cl	none
CCn1c(=N)c(C(N)=O)cc2c(=O)n3cccc(C)c3nc21	Hck Nef HTS active (no result: RanGTP-Imp inh, Runt-SMMHC FRET, Runt-CBFb FRET)
NC(=O)c1sc2nc(-c3ccccc3)ccc2c1N	none (no result: Runt-SMMHC FRET, TNF necrop inh, zVAD death inh, Hck Nef HTS, Runt-CBFb FRET)
N#Cc1ccccc1NC(=O)CSc1nnc(-c2ccccc2)n1-c1ccccc1	none
O=C(Nc1ccccc1)OCc1cnc(Cl)s1	RanGTP-Imp inh inconclusive
O=C(Nc1cnn(Cc2ccc(F)cc2)c1)c1cnn2c(C(F)F)cc(-c3ccccc3)nc12	Hck Nef HTS 88 | Hck Nef conf inactive
Cc1ccc(C(=O)Nc2cccc(C(F)(F)F)c2)cc1NC(=O)c1ccno1	Hck Nef HTS 75 | Hck Nef conf active
CCc1cc(=O)oc2cc(OCc3ccc(C(=O)O)o3)ccc12	none (no result: Runt-SMMHC FRET, TNF necrop inh, zVAD death inh, Hck Nef HTS, Runt-CBFb FRET)
Cc1ccc(NC2CCCN(C(=O)c3ccc(F)cc3)C2)cc1C (stereo unspecified)	none (no result: Runt-SMMHC FRET, TNF necrop inh, zVAD death inh, Hck Nef HTS, Runt-CBFb FRET)
O=C(CN1CCN(c2ccccn2)CC1)Nc1ccc(F)cc1F	none (no result: Runt-SMMHC FRET, TNF necrop inh, zVAD death inh, Hck Nef HTS, Runt-CBFb FRET)
COc1ccc2[nH]c(=O)c(C(=O)O)cc2c1	none
COC1C=CC(CNC(=O)c2cc3c(=O)n4cccc(C)c4nc3n2C)(OC)O1 (stereo unspecified)	Hck Nef HTS 74 | Hck Nef conf inactive
Cc1cc(C(=O)N/N=C2\CC(=O)c3ccccc32)c(C)n1-c1ccc(F)cc1	Hck Nef HTS 53 | Hck Nef conf inactive
CCOc1cc(C2c3c(oc4ccccc4c3=O)C(=O)N2c2nccs2)ccc1O (stereo unspecified)	Hck Nef HTS 85 | Hck Nef conf inactive
COc1ccc(N2CCN(C(=O)Cn3c(=O)[nH]c4ccccc4c3=O)CC2)cc1	none
COc1ccc(OC)c(C2=C/C(=C/c3ccccn3)C(=O)O2)c1	none
CCOc1ccccc1CNC(=O)Cn1ccc2cc(S(=O)(=O)N3CCC(C)CC3)ccc21	none (no result: Runt-SMMHC FRET, TNF necrop inh, zVAD death inh, Hck Nef HTS, Runt-CBFb FRET)
CCN(C(=O)CN1C(=O)/C(=C/c2ccccc2)SC1=S)C1CCS(=O)(=O)C1 (stereo unspecified)	none (no result: Runt-SMMHC FRET, TNF necrop inh, zVAD death inh, Hck Nef HTS, Runt-CBFb FRET)
COc1ccc(C2CC(c3ccccc3)=NN2c2ccc(S(N)(=O)=O)cc2)cc1OC (stereo unspecified)	Hck Nef HTS 74 | Hck Nef conf inactive
CCCOc1ccc(C2c3c(oc4ccccc4c3=O)C(=O)N2CCCN2CCOCC2)cc1 (stereo unspecified)	none
CCc1cc(-c2[nH]ncc2-c2ccc3c(c2)OCO3)c(O)cc1O	Hck Nef HTS 65.0 | Hck Nef conf active
Nc1cccc(-c2nc3ccc(N)cc3s2)c1	none
Cc1cccc(N(CC(=O)NCC2CCCO2)C(=O)CCC(=O)Nc2nccs2)c1 (stereo unspecified)	none (no result: Runt-SMMHC FRET, TNF necrop inh, zVAD death inh, Hck Nef HTS, Runt-CBFb FRET)
Cc1cc(=O)oc2cc(OCc3ccc(C(=O)OCC(=O)Nc4ccc(N(C)C)cc4)cc3)ccc12	Hck Nef HTS 146.7 | Hck Nef conf inactive
CSc1nc2cc(C)nn2c(-c2ccccc2Cl)c1C#N	none
Cc1sc(-c2ccncc2)nc1OC(=O)c1ccc(F)cc1F	none
CC1CCN(S(=O)(=O)c2nnc(NC(=O)c3ccccc3Br)s2)CC1	none (no result: Runt-SMMHC FRET, TNF necrop inh, zVAD death inh, Hck Nef HTS, Runt-CBFb FRET)
Oc1ccc(-c2csc(Nc3ccccn3)n2)cc1	none (no result: Runt-SMMHC FRET, TNF necrop inh, zVAD death inh, Hck Nef HTS, Runt-CBFb FRET)
CCCCOc1ccc(-c2nnc(N)s2)cc1	Hck Nef HTS 78 (no result: zVAD death inh) | Hck Nef conf active
Cc1cc(Cl)ccc1OCC(=O)n1cc(C(=O)c2cc(Cl)ccc2O)cn1	none
COCCN=c1scc(-c2ccco2)n1/N=C/c1ccc(O)c(O)c1O	Hck Nef HTS 59 (no result: RanGTP-Imp inh) | Hck Nef conf active
CCCCn1c(NS(=O)(=O)c2ccccc2)c(S(=O)(=O)c2ccc(C)cc2)c2nc3ccccc3nc21	RanGTP-Imp inh 51, Runt-SMMHC FRET 53, Hck Nef HTS 66
Cc1cc(=O)n2[nH]c(C)c(-c3ccccc3)c2n1	none
NS(=O)(=O)c1ccc(N2N=C(c3ccccc3)CC2c2cccc(F)c2)cc1 (stereo unspecified)	none
CC(=O)C1CCC2C3CCC4=CC(=O)CC[C@]4(C)[C@@]3(F)C(O)C[C@]12C (stereo partly specified)	none
O=[N+]([O-])c1ccc(N/N=C/c2ccc(O)c(O)c2O)c(S(=O)(=O)N2CCOCC2)c1	Hck Nef HTS 117 | Hck Nef conf inactive
CN1CCc2c(sc(N)c2C(=O)c2ccc(Cl)cc2)C1	none (no result: Runt-SMMHC FRET, TNF necrop inh, zVAD death inh, Hck Nef HTS, Runt-CBFb FRET)
CC(C)(C)c1cc(S(=O)(=O)CCc2ccncc2)cc(C(C)(C)C)c1F	none (no result: Runt-SMMHC FRET, TNF necrop inh, zVAD death inh, Hck Nef HTS, Runt-CBFb FRET)
O=C(COc1cccc([N+](=O)[O-])c1)NN1C(=O)c2ccccc2C1=O	none (no result: Runt-SMMHC FRET, TNF necrop inh, zVAD death inh, Hck Nef HTS, Runt-CBFb FRET)
CCCc1nc(SCC(=O)NNC(=O)C2CCCCC2)c2ccccc2n1	Hck Nef HTS 74.8 | Hck Nef conf inactive
COc1nc(-c2ccccc2)ccc1-c1noc(-c2ccccc2)n1	none
CCCCc1cc(=O)oc2c(CN3CCCC3)c(O)ccc12	Runt-SMMHC FRET 94.8, Hck Nef HTS 96.7 | Hck Nef conf inactive
CCOC(=O)c1sc2nc(-c3ccccc3)ccc2c1N	RanGTP-Imp inh 30.1
Nc1cc(C(=O)O)c(N)c2c1C(=O)c1ccccc1C2=O	Hck Nef HTS 62.0 | Hck Nef conf inactive
O=C(C1COc2ccccc2O1)N1CCCC1 (stereo unspecified)	none
CC1=NNC(=O)/C1=C\c1cn(-c2ccccc2)nc1-c1ccc(Cl)cc1	Hck Nef HTS 60 | Hck Nef conf active
Cc1cc(O)c(C(=O)/C=C/c2cccc([N+](=O)[O-])c2)c(=O)o1	Hck Nef HTS 108 | Hck Nef conf inactive
N=C1S/C(=C\c2ccc(-c3ccccc3C(=O)O)o2)C(=O)N1c1ccc2c(c1)OCO2	Hck Nef HTS 85 | Hck Nef conf active
